From ChEMBL document CHEMBL1154900, “Modified phenazines from an Indonesian Streptomyces sp” (2010) come the findings set out here.

The test system of test [1] is Rhizomucor miehei. Briefly: Antifungal activity against Mucor miehei at 56 ug/disk by agar diffusion method. Format: functional, organism-based. In outline:
(§1)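 Disk agar diffusion screen. Each sample was loaded per disk at the stated amount, either 14 µg/disk or 24 and 56 µg/disk. All six organisms were tested in one panel: S. aureus, B. subtilis, E. coli, P. aeruginosa, the fungus M. miehei and the yeast C. albicans.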
(In general: Agar diffusion results depend on both activity and mobility in agar.)

Test [2] deals with Pseudomonas aeruginosa. Briefly: Antibacterial activity against Pseudomonas aeruginosa at 56 ug/disk by agar diffusion method. Format: functional, organism-based. In outline: as §1
Test [3] concerns Candida albicans. Put plainly: Antifungal activity against Candida albicans at 56 ug/disk by agar diffusion method. The test is classed as functional, organism-based. The method, boiled down:
as §1

The test system of test [4] is Staphylococcus aureus. Briefly: Antibacterial activity against Staphylococcus aureus at 24 ug/disk by agar diffusion method. Format: functional. In outline: as §1
Test [5] deals with Escherichia coli. Put plainly: Antibacterial activity against Escherichia coli at 56 ug/disk by agar diffusion method. The test is classed as functional, organism-based. The method, boiled down: as §1
For test [6], the system named is Staphylococcus aureus. Put plainly: Antibacterial activity against Staphylococcus aureus at 56 ug/disk by agar diffusion method. The test is classed as functional, organism-based. In outline: as §1
Test [7] has as its system Bacillus subtilis. Put plainly: Antibacterial activity against Bacillus subtilis at 24 ug/disk by agar diffusion method. Format: functional, organism-based. The method, boiled down: as §1
Test [8] has as its system Pseudomonas aeruginosa. Briefly: Antibacterial activity against Pseudomonas aeruginosa at 24 ug/disk by agar diffusion method. Format: functional, organism-based. In outline:
as §1

Test [9] concerns Candida albicans. Briefly: Antifungal activity against Candida albicans at 24 ug/disk by agar diffusion method. The test is classed as functional, organism-based. In outline:
as §1

The subject of test [10] is Escherichia coli. Put plainly: Antibacterial activity against Escherichia coli at 24 ug/disk by agar diffusion method. Format: functional, organism-based. The method, boiled down:
as §1

The test system of test [11] is Bacillus subtilis. Briefly: Antibacterial activity against Bacillus subtilis at 56 ug/disk by agar diffusion method. The test is classed as functional, organism-based. In outline:
as §1

The test system of test [12] is Rhizomucor miehei. Put plainly: Antifungal activity against Mucor miehei at 24 ug/disk by agar diffusion method. The test is classed as functional, organism-based. In outline: as §1

SMILES strings stand for the structures. The source made the active and inactive calls. The calls are words filed in the database; no cut-off is given here.

Regarding `CCC(=O)C(C)C(=O)C1(C)Cc2ccc(OC)c3c2N(C1=O)c1cccc(C(=O)O)c1N3` (centres undefined), the result in test [1], in test [2], in test [3], in test [4], in test [5] and in test [6] was inactive. Further, the result in [7], in test [8], in test [9], in test [10], in test [11] and in test [12] was inactive.

Turning to `CCC(=O)C(C)C(=O)C(C)(Cc1ccc(OC)c2nc3c(C(=O)O)cccc3nc12)C(=O)OC` (centres undefined), the result in [1], in [2], in test [3], in test [5], in [6] and in test [7] was inactive. Further, the result in [8], in test [9], in [11] and in test [12] was inactive. Also, the zone of inhibition at 24 µg/disc in [4] (read-out: IZ) worked out at 14 mm. Moreover, the “inhibition zone (IZ)” value in [10] is “inactive”.
